Measurements taken from ChEMBL document CHEMBL5303300, “EUbOPEN Chemogenomics Library - Multiplex” (2023).
“And” between values parts separate entries of the source, which are not always exact repeats. Equal values may be shown once.

How the values were obtained:
[1] = system: HEK-293T; assay: Multiplex assay against HEK293T; format: toxicity, cell-based; conditions: human, number of replicates 2
Procedure, shortened: (§1)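 At seeding, live cells were stained with Hoechst33342, BioTracker Green Microtubule Cytoskeleton Dye, MitoTracker Red and Annexin V Alexa Fluor 680. After compound addition they were imaged on a CQ1 microscope at 37°C and 5% CO2, and CellPathfinder machine-learning gating sorted them into Hoechst high-intensity objects or normal cells, with normal cells further split into healthy, pyknosed or fragmented nuclei and pyknosed cells into mitotic or apoptotic. Tubulin, mitochondrial-mass and membrane-permeability phenotypes are given as per cents of cells with healthy nuclei.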

[2] = system: U2OS; assay: Multiplex assay against U2OS; format: toxicity, cell-based; conditions: human, number of replicates 2; procedure, shortened: as §1
[3] = 12 h, 1 µM, compound concentration 1 uM
[4] = 12 h, 10 µM, compound concentration 10 uM
[5] = 24 h, 1 µM, compound concentration 1 uM
[6] = 24 h, 10 µM, compound concentration 10 uM
[7] = 48 h, 1 µM, compound concentration 1 uM
[8] = 48 h, 10 µM, compound concentration 10 uM

Compound: CN1CCN(C(=O)Cc2ccc(N/C(=C3\C(=O)Nc4cc(Cl)ccc43)c3ccccc3)cc2)CC1
- Population Apoptotic (%) [1, 3]: 28% and 39%
- Population Fragmented Nuclei (%) [1, 3]: 2% and 3%
- Population Healthy Nuclei (%) [1, 3]: 86% and 84%
- Population Hoechst High Intensity Objects (%) [1, 3]: 5%
- Population Membrane Permeable-Phenotype (%) [1, 3]: 2% and 4%
- Population Mitochondria Different-Phenotype (%) [1, 3]: 10% and 16%
- Population Mitotic Cells (%) [1, 3]: 71% and 60%
- Population Normal (%) [1, 3]: 94%
- Population Pyknosed Nuclei (%) [1, 3]: 11% and 12%
- Population Tubulin-Different-Phenotype (%) [1, 3]: 45% and 47%
- Total Cell Count [1, 3]: 870 and 527
- Population Apoptotic (%) [1, 4]: 40% and 34%
- Population Fragmented Nuclei (%) [1, 4]: 1%
- Population Healthy Nuclei (%) [1, 4]: 86% and 81%
- Population Hoechst High Intensity Objects (%) [1, 4]: 3% and 5%
- Population Membrane Permeable-Phenotype (%) [1, 4]: 4% and 6%
- Population Mitochondria Different-Phenotype (%) [1, 4]: 22% and 18%
- Population Mitotic Cells (%) [1, 4]: 60% and 65%
- Population Normal (%) [1, 4]: 96% and 94%
- Population Pyknosed Nuclei (%) [1, 4]: 11% and 16%
- Population Tubulin-Different-Phenotype (%) [1, 4]: 67% and 69%
- Total Cell Count [1, 4]: 702 and 579
- Population Apoptotic (%) [1, 5]: 29% and 31%
- Population Fragmented Nuclei (%) [1, 5]: 4%
- Population Healthy Nuclei (%) [1, 5]: 87%
- Population Hoechst High Intensity Objects (%) [1, 5]: 9% and 5%
- Population Membrane Permeable-Phenotype (%) [1, 5]: 3%
- Population Mitochondria Different-Phenotype (%) [1, 5]: 6% and 10%
- Population Mitotic Cells (%) [1, 5]: 70% and 68%
- Population Normal (%) [1, 5]: 90% and 94%
- Population Pyknosed Nuclei (%) [1, 5]: 7% and 8%
- Population Tubulin-Different-Phenotype (%) [1, 5]: 28% and 32%
- Total Cell Count [1, 5]: 1172 and 750
- Population Apoptotic (%) [1, 6]: 29% and 34%
- Population Fragmented Nuclei (%) [1, 6]: 3% and 4%
- Population Healthy Nuclei (%) [1, 6]: 88% and 86%
- Population Hoechst High Intensity Objects (%) [1, 6]: 4% and 5%
- Population Membrane Permeable-Phenotype (%) [1, 6]: 3% and 4%
- Population Mitochondria Different-Phenotype (%) [1, 6]: 12% and 9%
- Population Mitotic Cells (%) [1, 6]: 70% and 65%
- Population Normal (%) [1, 6]: 95% and 94%
- Population Pyknosed Nuclei (%) [1, 6]: 8% and 9%
- Population Tubulin-Different-Phenotype (%) [1, 6]: 48%
- Total Cell Count [1, 6]: 992 and 819
- Population Apoptotic (%) [1, 7]: 17%
- Population Fragmented Nuclei (%) [1, 7]: 13% and 7%
- Population Healthy Nuclei (%) [1, 7]: 83% and 87%
- Population Hoechst High Intensity Objects (%) [1, 7]: 9% and 8%
- Population Membrane Permeable-Phenotype (%) [1, 7]: 3%
- Population Mitochondria Different-Phenotype (%) [1, 7]: 0% and 1%
- Population Mitotic Cells (%) [1, 7]: 82%
- Population Normal (%) [1, 7]: 90% and 91%
- Population Pyknosed Nuclei (%) [1, 7]: 2% and 4%
- Population Tubulin-Different-Phenotype (%) [1, 7]: 12% and 15%
- Total Cell Count [1, 7]: 2950 and 1758
- Population Apoptotic (%) [1, 8]: 17% and 42%
- Population Fragmented Nuclei (%) [1, 8]: 10% and 8%
- Population Healthy Nuclei (%) [1, 8]: 85% and 87%
- Population Hoechst High Intensity Objects (%) [1, 8]: 8% and 9%
- Population Membrane Permeable-Phenotype (%) [1, 8]: 4%
- Population Mitochondria Different-Phenotype (%) [1, 8]: 3%
- Population Mitotic Cells (%) [1, 8]: 82% and 58%
- Population Normal (%) [1, 8]: 91% and 90%
- Population Pyknosed Nuclei (%) [1, 8]: 3% and 4%
- Population Tubulin-Different-Phenotype (%) [1, 8]: 31% and 34%
- Total Cell Count [1, 8]: 1910 and 1370
- Population Apoptotic (%) [2, 3]: 100% and 55%
- Population Healthy Nuclei (%) [2, 3]: 57% and 86%
- Population Hoechst High Intensity Objects (%) [2, 3]: 0%
- Population Membrane Permeable-Phenotype (%) [2, 3]: 8% and 3%
- Population Mitochondria Different-Phenotype (%) [2, 3]: 8% and 0%
- Population Normal (%) [2, 3]: 100%
- Population Pyknosed Nuclei (%) [2, 3]: 7% and 10%
- Population Tubulin-Different-Phenotype (%) [2, 3]: 66% and 71%
- Population Fragmented Nuclei (%) [2, 4]: 3% and 12%
- Population Healthy Nuclei (%) [2, 4]: 81% and 77%
- Population Hoechst High Intensity Objects (%) [2, 4]: 0%
- Population Mitochondria Different-Phenotype (%) [2, 4]: 0%
- Population Mitotic Cells (%) [2, 4]: 43% and 100%
- Population Normal (%) [2, 4]: 100%
- Population Pyknosed Nuclei (%) [2, 4]: 14% and 9%
- Population Tubulin-Different-Phenotype (%) [2, 4]: 55% and 33%
- Population Apoptotic (%) [2, 5]: 66% and 69%
- Population Healthy Nuclei (%) [2, 5]: 64% and 88%
- Population Hoechst High Intensity Objects (%) [2, 5]: 0%
- Population Mitochondria Different-Phenotype (%) [2, 5]: 12% and 0%
- Population Mitotic Cells (%) [2, 5]: 33% and 30%
- Population Normal (%) [2, 5]: 100% and 99%
- Population Pyknosed Nuclei (%) [2, 5]: 16% and 9%
- Population Tubulin-Different-Phenotype (%) [2, 5]: 79% and 73%
- Population Apoptotic (%) [2, 6]: 33% and 62%
- Population Fragmented Nuclei (%) [2, 6]: 0% and 4%
